Measurements of several laboratories.
Each line is one published result; the experiments were not run side by side. In brackets after ≈: the same amount, converted by molar mass.

O=C(CCCCCCC(=O)Nc1ccccc1)NO  viability (OCI-Ly1; cell growth or viability, ATP luminescence; 0.5 µM, 5 days): 74.3%
Cc1n[nH]c2ccc3nc(-c4ccc(C(=O)NCCN(C)C)cc4)c4c(c3c12)CCCC4  GI50 (K562; cell growth or viability, resazurin; 72 h): 1.2 µM
O=C(Nc1cccc(Br)c1)c1cccc(S(=O)(=O)N2CCCCCC2)c1  viability (OCI-Ly1; cell growth or viability, ATP luminescence; 0.5 µM, 5 days): 157%
CN(C)CCN(C)C(=O)c1ccc(-c2nc3ccc4[nH]ncc4c3c3c2CC(C)(C)CC3)cc1  GI50 (K562; cell growth or viability, resazurin; 72 h): > 10 µM
Cc1c2c(nn1C)CSCc1cc(n(C)n1)CSc1cc(c3ccccc3c1)OCCCc1c(C(=O)O)n(C)c3c-2c(Cl)ccc13  MIC90 (Staphylococcus epidermidis; microbial growth, broth dilution; clinical isolate): 12.5 µM
O=C(/C=C/c1cccc(C(=O)NO)c1)NO  viability (OCI-Ly1; cell growth or viability, ATP luminescence; 0.5 µM, 5 days): 108%
Cc1n[nH]c2ccc3nc(-c4ccc(C(=O)NCCN(C)C)cc4)c4c(c3c12)CCC(C)(C)C4  GI50 (K562; cell growth or viability, resazurin; 72 h): 6.4 µM
CCCCCCCCCCCCCCCCCCOc1ccccc1CC(=O)OCC[N+]1(C)CCCCC1  inhibition (HOP-62; cell growth or viability, SRB; 10 µM): 30%
CC(=O)NC[C@H]1CN(c2ccc(N3CCOCC3)c(F)c2)C(=O)O1  MIC50 (Staphylococcus epidermidis; microbial growth, broth dilution; clinical isolate): 0.5 µg/mL (≈ 1.48 µM)
CCCCCCCCCCCCCCCCCCOc1cccc(CC(=O)OCC[N+](CC)(CC)CC)c1  inhibition (HOP-92; cell growth or viability, SRB; 10 µM): 47.7%
O=C(Nc1ccc(Cl)cc1)C1CCCN(C(=O)c2cc(C(F)(F)F)cc(C(F)(F)F)c2)C1 (racemic)  viability (OCI-Ly1; cell growth or viability, ATP luminescence; 0.5 µM, 5 days): 137%
Cc1n[nH]c2ccc3nc(-c4ccc(C(=O)N(C)CCN(C)C)cc4)c4c(c3c12)CCC(F)(F)C4  GI50 (K562; cell growth or viability, resazurin; 72 h): 9.1 µM
CCCCCCCCCCCCCCCCCCOc1ccc(CC(=O)OCC[N+]2(C)CCCCC2)cc1  inhibition (HOP-92; cell growth or viability, SRB; 10 µM): 2.18%
Cc1cc(O)cc(Nc2nnc(-c3n[nH]c4ccc(C)cc34)s2)c1  MIC (Staphylococcus epidermidis; microbial growth; ATCC12228): 201 µg/mL (≈ 596 µM)
CN(C)CCN(C)C(=O)c1ccc(-c2nc3ccc4[nH]ncc4c3c3c2CCCCC3)nc1  GI50 (K562; cell growth or viability, resazurin; 72 h): > 10 µM
C=C[C@]1(C)C[C@@H](OC(=O)CS[C@@H]2C[C@H]3CC[C@@H](C2)N3C)[C@]2(C)[C@H](C)CC[C@]3(CCC(=O)[C@H]32)[C@@H](C)[C@@H]1O  MIC90 (Staphylococcus epidermidis; microbial growth; MRSE; clinical isolate): 0.0625 µg/mL
CCCCCCCCCCCCCCCCCCOc1ccc(CC(=O)OCCC[N+](C)(C)C)cc1  inhibition (HOP-62; cell growth or viability, SRB; 10 µM): 8.58%
Cc1n[nH]c2ccc3nc(-c4ccc(C(=O)NCCN(C)C)cc4F)c4c(c3c12)CCCC4  GI50 (K562; cell growth or viability, resazurin; 72 h): 0.772 µM
CC1(C)S[C@@H]2[C@H](NC(=O)[C@H](N)c3ccccc3)C(=O)N2[C@H]1C(=O)O  MIC50 (Staphylococcus epidermidis; microbial growth; clinical isolate): 8 µg/mL (≈ 22.9 µM)
Cc1ccc2[nH]nc(-c3nnc(Nc4ccc(Br)cc4)s3)c2c1  MIC (Staphylococcus epidermidis; microbial growth; ATCC12228): 190 µg/mL (≈ 493 µM)
O=C(Nc1nccs1)c1ccc(-c2nc3ccc4[nH]ncc4c3c3c2CCCC3)cc1  GI50 (K562; cell growth or viability, resazurin; 72 h): > 10 µM
CCCCCCCCCCCCCCCCCCOc1ccccc1CC(=O)OCCC[N+](C)(C)C  inhibition (HOP-62; cell growth or viability, SRB; 10 µM): 32.9%
CN[C@H](CC(C)C)C(=O)N[C@H]1C(=O)N[C@@H](CC(N)=O)C(=O)N[C@H]2C(=O)N[C@H]3C(=O)N[C@H](C(=O)N[C@H](C(=O)O)c4cc(O)cc(O)c4-c4cc3ccc4O)[C@H](O)c3ccc(c(Cl)c3)Oc3cc2cc(c3O[C@@H]2O[C@H](CO)[C@@H](O)[C@H](O)[C@H]2O[C@H]2C[C@](C)(N)[C@H](O)[C@H](C)O2)Oc2ccc(cc2Cl)[C@H]1O  MIC90 (Staphylococcus epidermidis; microbial growth, broth dilution; clinical isolate): 2 µg/mL
O=C(CCCCCCSc1ccc2ccccc2c1)NO  viability (OCI-Ly1; cell growth or viability, ATP luminescence; 0.5 µM, 5 days): 173%
CCCCCCCCCCCCCCCCCCOc1ccccc1CC(=O)OCC[N+]1(C)CCCC1  inhibition (HOP-92; cell growth or viability, SRB; 10 µM): 67.3%
COc1c(N2C[C@@H]3CCCN[C@@H]3C2)c(F)cc2c(=O)c(C(=O)O)cn(C3CC3)c12  MIC90 (Staphylococcus epidermidis; microbial growth, broth dilution; clinical isolate): 2 µg/mL
CCCCCCCCCCCCCCCCCCOc1cccc(CC(=O)OCC[N+]2(C)CCCCC2)c1  inhibition (HOP-92; cell growth or viability, SRB; 10 µM): 19%
Cc1ccc2[nH]nc(-c3nnc(Nc4ccc(O)cc4)s3)c2c1  MIC (Staphylococcus epidermidis; microbial growth; ATCC12228): 140 µg/mL (≈ 432 µM)
CC[C@H]1OC(=O)[C@H](C)[C@@H](O[C@H]2C[C@@](C)(OC)[C@@H](O)[C@H](C)O2)[C@H](C)[C@@H](O[C@@H]2O[C@H](C)C[C@H](N(C)C)[C@H]2O)[C@](C)(O)C[C@@H](C)/C(=N\OCOCCOC)[C@H](C)[C@@H](O)[C@]1(C)O  MIC90 (Staphylococcus epidermidis; microbial growth; clinical isolate): 64 µg/mL
CN(C)CCNC(=O)c1ccc(-c2nc3ccc4[nH]ncc4c3c3c2CCCC3)c(F)c1  GI50 (K562; cell growth or viability, resazurin; 72 h): 1.1 µM
